The results in this text go back to ChEMBL document CHEMBL1799933, “Discovery of a selective allosteric M1 receptor modulator with suitable development properties based on a quinolizidinone carboxylic acid scaffold” (J Med Chem, 2011).

The source made the active and inactive calls. The rule behind the calls is not given here. Where only a bound is given, the exact number is not on record here.

For data set [1], the target named is T1, Muscarinic acetylcholine receptor M1 (Homo sapiens) (UniProt P11229).
T1 sequence (whole entry): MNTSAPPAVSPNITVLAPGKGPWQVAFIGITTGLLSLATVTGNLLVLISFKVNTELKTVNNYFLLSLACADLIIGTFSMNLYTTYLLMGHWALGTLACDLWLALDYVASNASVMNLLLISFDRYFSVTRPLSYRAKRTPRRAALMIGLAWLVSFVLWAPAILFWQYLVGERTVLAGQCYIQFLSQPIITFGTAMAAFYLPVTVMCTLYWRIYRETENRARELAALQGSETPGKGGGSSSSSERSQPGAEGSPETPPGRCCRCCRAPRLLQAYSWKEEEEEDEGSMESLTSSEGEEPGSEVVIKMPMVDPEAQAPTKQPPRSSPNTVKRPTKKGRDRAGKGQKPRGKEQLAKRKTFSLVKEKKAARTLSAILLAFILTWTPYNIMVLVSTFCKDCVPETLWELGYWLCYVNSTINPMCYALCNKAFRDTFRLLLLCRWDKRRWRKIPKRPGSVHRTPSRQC
Description: Agonist activity at human muscarinic M1 receptor expressed in CHONFAT cells assessed as enhancement of acetylcholine-induced calcium mobilization preincubated for 4 mins measured after 1 hr by FLIPR assay. Format: functional, cell-based. The method, boiled down:
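CHO-NFAT cells expressing the named muscarinic receptor (human M1–M4; rhesus, dog or rat M1 in CHO-K1) were plated at 25,000 cells/well and grown overnight at 37 °C, 6% CO2. Cells were loaded with 1 μM Fluo-4AM for 1 h, washed, and preincubated 4 min with serially diluted compound (final DMSO 0.67%). They were then stimulated 4 min with an EC20 of ACh, and Ca2+ flux was read by FLIPR384.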

The nature of data set [2]: Fraction unbound in human plasma. It counts as ADME, cell-free.
A short description of data set [3]: Passive permeability of the compound at 5 uM. Format: ADME. As to conditions: not told.
Data set [4] can be described thus: Ratio of drug level in brain to plasma of Sprague-Dawley rat at 10 mg/kg, po. It counts as ADME, organism-based. On the set-up: dose 10 mg/kg, route oral. As to conditions: read-out: BPR. The method, boiled down: (§1)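 Rats dosed orally at 10 mpk. Plasma, brain and CSF sampled at 2 h and concentrations determined by bioanalysis.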
Data set [5] in a line: Ratio of drug level in cerebrospinal fluid to fraction unbound level in plasma of Sprague-Dawley rat at 10 mg/kg, po. Particulars: in vivo. On the set-up: dose 10 mg/kg, route oral. Format: ADME, organism-based.
The subject of the next data set is Brain. Nature of the data set: Drug level Sprague-Dawley rat brain at 10 mg/kg, po. Format: ADME, organism-based. On the set-up: dose 10 mg/kg, route oral. Particulars: in vivo, read-out: Drug uptake. In a few lines:
as §1

Data set [6] in a line: Fraction unbound in rat plasma. Format: ADME, cell-free.
The subject of another data set is Cerebrospinal fluid. Description: Drug level in Sprague-Dawley rat cerebrospinal fluid at 10 mg/kg, po. On the set-up: dose 10 mg/kg, route oral. It counts as ADME, organism-based. Particulars: in vivo, read-out: Drug uptake. The method, boiled down:
as §1

A short description of data set [7]: Plasma protein binding in human serum by equilibrium dialysis method. It counts as ADME, cell-free. Particulars: read-out: PPB (converted). In a few lines:
(§2)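 Protein binding measured by equilibrium dialysis against rat or human serum.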

Data set [8] in a line: Plasma protein binding in rat serum by equilibrium dialysis method. Format: ADME, cell-free. Particulars: read-out: PPB (converted). The method, boiled down:
as §2

The next data set has as its system Plasma. Description: Drug level in Sprague-Dawley rat plasma at 10 mg/kg, po. Format: ADME, organism-based. On the set-up: dose 10 mg/kg, route oral. As to conditions: in vivo. The method, boiled down:
as §1

Data set [9] is described as follows: Lipophilicity, log P of the compound. It counts as physicochemical. As to conditions: octanol/water.
For data set [10], the system named is Mus musculus. Nature of the data set: Antiamnesic activity against scopolamine-induced dementia in ip dosed B6SJL mouse assessed as increase in freezing behavior at 33 uM plasma concentration. Format: functional, organism-based.
In the next data set the test system is Canis familiaris. Description: Metabolic stability in po dosed portal vein cannulated dog assessed as level of presystemic G1 glucuronidation by scintillation counting. It counts as ADME, organism-based, Canis lupus familiaris. As to conditions: in vivo.
Data set [11] is described as follows: Clearance in dog at 3 mg/kg, po and 1 mg/kg, iv. Format: ADME, organism-based, Canis lupus familiaris. Particulars: in vivo. The method, boiled down: (§3)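 Dog PK, n = 2 animals. Given orally at 3 mg/kg and intravenously at 1 mg/kg. Interanimal variability under 20% for all values.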
The nature of data set [12]: Oral bioavailability in dog at 3 mg/kg. Format: ADME, organism-based, Canis lupus familiaris. Particulars: in vivo. In a few lines: as §3
A short description of data set [13]: Half life in rat at 3 mg/kg, po and 1 mg/kg, iv. Format: ADME, organism-based. As to conditions: in vivo. The method, boiled down: (§4)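 Rats (n = 2) dosed orally at 3 mg/kg and IV at 1 mg/kg. Interanimal variability under 20% for all values.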
The nature of data set [14]: Clearance in rat at 3 mg/kg, po and 1 mg/kg, iv. As to conditions: in vivo. It counts as ADME, organism-based. In a few lines:
as §4

Data set [15] is described as follows: Half life in dog at 3 mg/kg, po and 1 mg/kg, iv. It counts as ADME, organism-based, Canis lupus familiaris. As to conditions: in vivo. In a few lines: as §3
A short description of data set [16]: Oral bioavailability in rat at 3 mg/kg. Format: ADME, organism-based. As to conditions: in vivo. In a few lines:
as §4

Data set [17] has as its system Mus musculus. Nature of the data set: Antiamnesic activity against scopolamine-induced dementia in ip dosed B6SJL mouse assessed as increase in freezing behavior at 7.4 uM plasma concentration. Format: functional, organism-based.

As for `N#CC1(c2ccc(F)cc2)CCN(Cc2cc(C(=O)O)c(=O)n3ccccc23)CC1`, the IP in [1] amounted to 194 nM.

`N#CC1(c2ccccc2)CCN(Cc2cc(C(=O)O)c(=O)n3ccccc23)CC1`: the fraction unbound in data set [2] was 0.1; in data set [6], 0.1; in [7], 0.101; in [8], 0.135. The compound also showed a Papp at 5 µM in [3] of 27 ×10⁻⁶ cm/s. In [4], the Kp was 0.39. The Ratio in data set [5] is on record as 0.25. Further, the concentration was 127 nM with Brain, 8 nM in the data set on Cerebrospinal fluid and 321 nM in the data set with Plasma. The IP in data set [1] was 151 nM.

As for `O=C(O)c1cc(CN2CCC(c3ccccc3)CC2)c2ccccn2c1=O`, the IP in data set [1] was 1340 nM.

Take `N#CC1(c2cccnc2)CCN(Cc2cc(C(=O)O)c(=O)n3ccccc23)CC1`: the Papp at 5 µM in data set [3] was found to be 39 ×10⁻⁶ cm/s. The same compound displayed a logP in data set [9] of -0.4. Besides, in data set [5], the Ratio is on record as under 0.1. For the same compound, in [1], the IP came to 363 nM. Further, the values for the concentration with Cerebrospinal fluid and in the data set on Plasma were 40 nM and 1720 nM, respectively. In addition, the fraction unbound was 0.361 in [7] and 0.509 in data set [8].

For the compound `N#CC1(c2ccncc2)CCN(Cc2cc(C(=O)O)c(=O)n3ccccc23)CC1`, in [1], the IP came out at 938 nM.

Consider `COc1ccccc1C1(C#N)CCN(Cc2cc(C(=O)O)c(=O)n3ccccc23)CC1`, for which, in data set [1], the IP worked out at 164 nM.

On to `N#CC1(c2cccc(Cl)n2)CCN(Cc2cc(C(=O)O)c(=O)n3ccccc23)CC1`, for which, in [1], the IP was found to be 133 nM. Further, the fraction unbound in data set [7] is 0.071; in data set [8], 0.218.

Turning to `CCc1ccnc(C2(C#N)CCN(Cc3cc(C(=O)O)c(=O)n4ccccc34)CC2)c1`, the IP in data set [1] amounted to 84 nM. Besides, the fraction unbound in data set [7] was 0.134; in data set [8], 0.272.

With `N#CC1(c2cccc(F)c2)CCN(Cc2cc(C(=O)O)c(=O)n3ccccc23)CC1`, the IP in data set [1] came out at 562 nM.

On to `COc1ccc(Cn2cc(C(=O)O)c(=O)c3ccccc32)cc1`, for which the outcome in the data set on Mus musculus [10] was Active.

Take `[3H]OC(=O)c1cc(CN2CCC(C#N)(c3ccccn3)CC2)c2ccccn2c1=O`: the Stability with Canis familiaris is on record as 50%.

Compound `Cc1ccnc(C2(C#N)CCN(Cc3cc(C(=O)O)c(=O)n4ccccc34)CC2)c1` had a Papp at 5 µM in [3] of 27 ×10⁻⁶ cm/s. The Kp in data set [4] worked out at 0.07. The clearance in data set [11] is 10.1 mL/min/kg; in data set [14], 17.7 mL/min/kg. For the same compound, the Ratio in data set [5] was 0.25. Further, the concentration was found to be 233 nM with Brain, 180 nM with Cerebrospinal fluid and 3070 nM with Plasma. For the same compound, in [1], the IP was found to be 44 nM. For the same compound, the bioavailability is 47% in data set [12] and 24% in data set [16]. Further, the results for the half-life in data set [13] and in [15] were 1.9 h and 3.9 h, respectively. In addition, the fraction unbound in data set [7] is 0.235; in data set [8], 0.467.

`Cc1cccnc1C1(C#N)CCN(Cc2cc(C(=O)O)c(=O)n3ccccc23)CC1`: in [1], the IP was found to be 1940 nM.

Take `Cc1ccc(C2(C#N)CCN(Cc3cc(C(=O)O)c(=O)n4ccccc34)CC2)nc1`: the IP in [1] is 204 nM. Moreover, the values for the fraction unbound in data set [7] and in [8] were 0.175 and 0.348, respectively.

With `N#Cc1ccc(N2CCN(Cc3cc(C(=O)O)c(=O)n4ccccc34)CC2)cc1`, in the data set with Mus musculus [17], the outcome was Active.

Consider `COc1ccnc(C2(C#N)CCN(Cc3cc(C(=O)O)c(=O)n4ccccc34)CC2)c1`, for which the IP in [1] amounted to 224 nM. Moreover, the fraction unbound in [7] was 0.217; in data set [8] it was 0.485.

Regarding `Cc1cccc(C2(C#N)CCN(Cc3cc(C(=O)O)c(=O)n4ccccc34)CC2)c1`, the IP in data set [1] was 88 nM. In addition, the results for the fraction unbound in data set [7] and in data set [8] were 0.048 and 0.059, respectively.

Consider `N#CC1(c2ccccc2F)CCN(Cc2cc(C(=O)O)c(=O)n3ccccc23)CC1`, for which the IP in [1] was found to be 81 nM. The fraction unbound was 0.055 in [7] and 0.102 in [8].

For the compound `N#CC1(c2cc(F)ccn2)CCN(Cc2cc(C(=O)O)c(=O)n3ccccc23)CC1`, in data set [1], the IP amounted to 244 nM.

As for `N#CC1(c2cc(-c3ccccc3)ccn2)CCN(Cc2cc(C(=O)O)c(=O)n3ccccc23)CC1`, the IP in data set [1] amounted to 659 nM.

`Cc1cccc(C2(C#N)CCN(Cc3cc(C(=O)O)c(=O)n4ccccc34)CC2)n1`: the IP in data set [1] was found to be 148 nM. Moreover, the fraction unbound in data set [7] was 0.158; in [8] it was 0.249.

With `N#CC1(c2cc(C(F)(F)F)ccn2)CCN(Cc2cc(C(=O)O)c(=O)n3ccccc23)CC1`, the IP in [1] was determined as 2720 nM.

For `Cc1ccccc1C1(C#N)CCN(Cc2cc(C(=O)O)c(=O)n3ccccc23)CC1`, the Papp at 5 µM in data set [3] is 24 ×10⁻⁶ cm/s. The Kp in data set [4] was found to be 0.48. Further, the Ratio in [5] was 0.5. Further, the concentration in the data set with Brain was 114 nM; in the data set on Cerebrospinal fluid it was 16 nM; in the data set with Plasma it was 234 nM. In addition, the IP in data set [1] amounted to 68 nM. The fraction unbound in data set [7] was 0.038; in [8] it was 0.051.

As for `CSc1cccc(C2(C#N)CCN(Cc3cc(C(=O)O)c(=O)n4ccccc34)CC2)n1`, the IP in data set [1] was found to be 100 nM. The fraction unbound in data set [7] was 0.012; in data set [8], 0.057.

With `N#CC1CCN(Cc2cc(C(=O)O)c(=O)n3ccccc23)CC1`, in [1], the IP was 7650 nM.
